Test results from ChEMBL document CHEMBL4406897 (Bioorg Med Chem, 2019).
pIC50, pKi: −log10 of the molar value.

Tests used:
Plasmodium falciparum [1] = assay: (§1) Antimalarial activity against Plasmodium falciparum TM4/8.2 infected in human erythrocytes assessed as reduction in [3H]-hypoxanthine incorporation pretreated for 24 hrs followed by [3H]-hypoxanthine addition measured after 18 hrs by liquid scintillation counting method; assay type: functional, organism-based
Dihydrofolate reductase [2] = molecular target: T1, Dihydrofolate reductase (Homo sapiens, UniProt P00374); assay: Inhibition of human dihydrofolate reductase using dihydrofolate as substrate in presence of NADPH by UV-vis spectrophotometry analysis; conditions: for pKi: read-out: Ki
T1 sequence (P00374 whole entry): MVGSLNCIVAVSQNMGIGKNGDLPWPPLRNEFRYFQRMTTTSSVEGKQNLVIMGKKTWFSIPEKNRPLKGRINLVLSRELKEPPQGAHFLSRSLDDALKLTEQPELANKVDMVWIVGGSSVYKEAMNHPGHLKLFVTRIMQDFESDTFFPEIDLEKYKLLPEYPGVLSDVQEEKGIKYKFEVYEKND

Plasmodium falciparum [3] = assay: as §1, with “against pyrimethamine-resistant” for “against”, “V1/S expressing Dihydrofolate reductase N51I/C59R/S108N/I164L mutant” for “TM4/8.2”, “18” for “24”, “24” for “18”; assay type: functional, organism-based
Outline: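 P. falciparum V1/S kept in continuous culture in human erythrocytes at 37 °C under 3% CO2. Growth inhibition was read as [3H]-hypoxanthine incorporation.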

Vero = assay: Cytotoxicity against African green monkey Vero cells by sulforhodamine B assay; assay type: cell-based; conditions: Chlorocebus sabaeus
[4] = Competitive inhibition of Plasmodium falciparum dihydrofolate reductase N51I/C59R/S108N/I164L quadruple mutant expressed in Escherichia coli BL21(DE3)pLysS using dihydrofolate as substrate in presence of NADPH by UV-vis spectrophotometry analysis
Outline: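 Quadruple-mutant PfDHFR expressed from a pET plasmid in E. coli BL21(DE3)pLysS, induced with 0.4 mM IPTG at 20 °C for 20 h. Cells lysed by French press at 18,000 psi. Enzyme purified on methotrexate-Sepharose in 20 mM potassium phosphate pH 7.0 with 50 mM KCl, 10 mM DTT, 0.1 mM EDTA and 20% glycerol. Activity read spectrophotometrically at 25 °C. Ki measured in microplate format, assuming competitive inhibition.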

[5] = Competitive inhibition of wild type Plasmodium falciparum dihydrofolate reductase expressed in Escherichia coli BL21(DE3)pLysS using dihydrofolate as substrate in presence of NADPH by UV-vis spectrophotometry analysis
Outline: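 Wild-type PfDHFR expressed from pET plasmid after 0.4 mM IPTG induction at 20 °C for 20 h. Cells lysed by French press at 18,000 psi. Enzyme purified on methotrexate-Sepharose in 20 mM potassium phosphate pH 7.0 with 0.1 mM EDTA, 10 mM DTT, 50 mM KCl and 20% glycerol. Activity read spectrophotometrically at 25 °C. Ki measured in microplate format, assuming competitive inhibition.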

Plasmodium falciparum [6] = assay: Ratio of compound IC50 to pyrimethamine IC50 for antimalarial activity against Plasmodium falciparum V1/S infected in human erythrocytes; assay type: functional
dihydrofolate reductase [7] = assay: Selectivity ratio of Ki for human dihydrofolate reductase to Ki for Plasmodium falciparum dihydrofolate reductase N51I/C59R/S108N/I164L quadruple mutant; assay type: toxicity; conditions: read-out: Ratio Ki
dihydrofolate reductase [8] = assay: Selectivity ratio of Ki for human dihydrofolate reductase to Ki for wild type Plasmodium falciparum TM4/8.2 dihydrofolate reductase; assay type: toxicity; conditions: read-out: Ratio Ki
[9] = Selectivity ratio of IC50 for African green monkey Vero cells to IC50 for Plasmodium falciparum TM4/8.2 infected in human erythrocytes; assay type: toxicity, cell-based; conditions: read-out: Ratio IC50
Plasmodium falciparum [10] = assay: Ratio of compound IC50 to pyrimethamine IC50 for antimalarial activity against Plasmodium falciparum TM4/8.2 infected in human erythrocytes; assay type: functional
[11] = Selectivity ratio of IC50 for African green monkey Vero cells to IC50 for Plasmodium falciparum V1/S infected in human erythrocytes; assay type: toxicity, cell-based; conditions: read-out: Ratio IC50

CCc1nc(N)nc(N)c1-c1ccccc1
pIC50 (Plasmodium falciparum [1]): 6.14 | pKi (Dihydrofolate reductase [2]): 7.98 | pIC50 (Plasmodium falciparum [3]): < 4.30

Cl.Nc1nc(N)c(-c2cccc(Cl)c2)c(CCCCCOc2ccccc2)n1
pIC50 (Plasmodium falciparum [1]): 6.37 | pIC50 (Vero): 5.14 | pKi (Dihydrofolate reductase [2]): 7.73 | pKi [4]: 8.49 | pIC50 (Plasmodium falciparum [3]): 5.04

Cl.Nc1nc(N)c(-c2ccccc2)c(COc2cccc(OCCCC(=O)O)c2)n1
pIC50 (Plasmodium falciparum [1]): 5.28 | pIC50 (Vero): < 4.30 | pKi (Dihydrofolate reductase [2]): 6.26 | pIC50 (Plasmodium falciparum [3]): 4.51

CCOC(=O)CCCOc1ccccc1CCc1nc(N)nc(N)c1-c1cccc(Cl)c1
pIC50 (Plasmodium falciparum [1]): 6.15 | pIC50 (Vero): 5.09 | pKi (Dihydrofolate reductase [2]): 7.63 | pIC50 (Plasmodium falciparum [3]): 5.28

Cl.Nc1nc(N)c(-c2cccc(Cl)c2)c(CCCCOc2cccc(OCC(=O)O)c2)n1
pIC50 (Plasmodium falciparum [1]): 7.37 | pIC50 (Vero): < 4.30 | pKi (Dihydrofolate reductase [2]): 7.87 | pKi [4]: 9.14 | pIC50 (Plasmodium falciparum [3]): 5.85

Cl.Nc1nc(N)c(-c2ccccc2)c(CCCOc2cccc(OCC(=O)O)c2)n1
pIC50 (Plasmodium falciparum [1]): 7.15 | pIC50 (Vero): < 5.00 | pKi (Dihydrofolate reductase [2]): 7.74 | pKi [4]: 9.30 | pIC50 (Plasmodium falciparum [3]): 5.57

Cl.Nc1nc(N)c(-c2cccc(Cl)c2)c(CCc2ccccc2OCCCc2ccccc2)n1
pIC50 (Plasmodium falciparum [1]): 5.20 | pIC50 (Vero): 6.19 | Ki (Dihydrofolate reductase [2]): Active | pIC50 (Plasmodium falciparum [3]): 5.26

Cl.Nc1nc(N)c(-c2ccccc2)c(COc2cccc(OCC(=O)O)c2)n1
pIC50 (Plasmodium falciparum [1]): 4.28 | pIC50 (Vero): < 4.00 | pKi (Dihydrofolate reductase [2]): 6.29 | pIC50 (Plasmodium falciparum [3]): < 4.00

Cl.Nc1nc(N)c(-c2cccc(Cl)c2)c(CCc2ccccc2OCc2ccccc2)n1
pIC50 (Plasmodium falciparum [1]): 5.71 | pIC50 (Vero): 6.40 | pKi (Dihydrofolate reductase [2]): 7.84 | pKi [4]: 8.51 | pIC50 (Plasmodium falciparum [3]): 5.32

Cl.Nc1nc(N)c(-c2cccc(Cl)c2)c(CCCOc2cccc(OCCCC(=O)O)c2)n1
pIC50 (Plasmodium falciparum [1]): 7.31 | pIC50 (Vero): < 5.00 | pKi (Dihydrofolate reductase [2]): 7.71 | pKi [4]: 9.01 | pIC50 (Plasmodium falciparum [3]): 6.36

Cl.Nc1nc(N)c(-c2cccc(Cl)c2)c(CCCCOc2cccc(OCCCC(=O)O)c2)n1
pIC50 (Plasmodium falciparum [1]): 7.29 | pIC50 (Vero): < 4.00 | pKi (Dihydrofolate reductase [2]): 7.66 | pKi [4]: 9.03 | pIC50 (Plasmodium falciparum [3]): 5.52

Cl.Nc1nc(N)c(-c2ccccc2)c(CCCCCOc2ccccc2)n1
pKi [5]: 9.52 | Ratio IC50 (Plasmodium falciparum [6]): 0.08 | selectivity ratio (dihydrofolate reductase [7]): 9.11 | selectivity ratio (dihydrofolate reductase [8]): 110 | selectivity ratio [9]: 20.8 | Ratio IC50 (Plasmodium falciparum [10]): 4.75 | selectivity ratio [11]: 1 | pIC50 (Plasmodium falciparum [1]): 6.42 | pIC50 (Vero): 5.10 | pKi (Dihydrofolate reductase [2]): 7.48 | pKi [4]: 8.44 | pIC50 (Plasmodium falciparum [3]): 5.10

Cl.Nc1nc(N)c(-c2cccc(Cl)c2)c(COc2cccc(OCCCC(=O)O)c2)n1
pIC50 (Plasmodium falciparum [1]): 5.74 | pIC50 (Vero): < 4.00 | pKi (Dihydrofolate reductase [2]): 7.13 | pIC50 (Plasmodium falciparum [3]): 5.21

Cl.Nc1nc(N)c(-c2ccccc2)c(CCc2ccccc2OCc2ccccc2)n1
pIC50 (Plasmodium falciparum [1]): 6.19 | pIC50 (Vero): 5.73 | pKi (Dihydrofolate reductase [2]): 7.66 | pIC50 (Plasmodium falciparum [3]): 5.36

Cl.Nc1nc(N)c(-c2ccccc2)c(CCCCOc2ccccc2)n1
pIC50 (Plasmodium falciparum [1]): 6.44 | pIC50 (Vero): 4.81 | pKi (Dihydrofolate reductase [2]): 7.31 | pKi [4]: 8.76 | pIC50 (Plasmodium falciparum [3]): 4.95

CCOC(=O)CCCOc1ccccc1CCc1nc(N)nc(N)c1-c1ccccc1.Cl
pIC50 (Plasmodium falciparum [1]): 5.90 | pIC50 (Vero): < 5.00 | pKi (Dihydrofolate reductase [2]): 7.49 | pIC50 (Plasmodium falciparum [3]): < 5.00

Cl.Nc1nc(N)c(-c2ccccc2)c(CCCCOc2cccc(OCCCC(=O)O)c2)n1
pIC50 (Plasmodium falciparum [1]): 7.15 | pIC50 (Vero): < 4.00 | pKi (Dihydrofolate reductase [2]): 7.46 | pKi [4]: 8.91 | pIC50 (Plasmodium falciparum [3]): 5.41

Cl.Nc1nc(N)c(-c2ccccc2)c(CCCOc2ccccc2)n1
pIC50 (Plasmodium falciparum [1]): 6.89 | pIC50 (Vero): 5.86 | pKi (Dihydrofolate reductase [2]): 7.90 | pKi [4]: 8.86 | pIC50 (Plasmodium falciparum [3]): 4.82

Cl.Nc1nc(N)c(-c2ccccc2)c(CCc2ccccc2OCCCc2ccccc2)n1
pIC50 (Plasmodium falciparum [1]): 5.17 | pIC50 (Vero): 5.30 | pKi (Dihydrofolate reductase [2]): 7.56 | pIC50 (Plasmodium falciparum [3]): 5.21

Cl.Nc1nc(N)c(-c2cccc(Cl)c2)c(CCCCOc2ccccc2)n1
pIC50 (Plasmodium falciparum [1]): 6.47 | pIC50 (Vero): 5.29 | pKi (Dihydrofolate reductase [2]): 7.89 | pKi [4]: 8.83 | pIC50 (Plasmodium falciparum [3]): 5.16

Cl.Nc1nc(N)c(-c2cccc(Cl)c2)c(CCCOc2ccccc2)n1
pKi [5]: 9.62 | Ratio IC50 (Plasmodium falciparum [6]): 0.03 | selectivity ratio (dihydrofolate reductase [7]): 7.52 | selectivity ratio (dihydrofolate reductase [8]): 36.3 | selectivity ratio [9]: 2.76 | Ratio IC50 (Plasmodium falciparum [10]): 2.13 | selectivity ratio [11]: 0.14 | pIC50 (Plasmodium falciparum [1]): 6.77 | pIC50 (Vero): 6.33 | pKi (Dihydrofolate reductase [2]): 8.06 | pKi [4]: 8.94 | pIC50 (Plasmodium falciparum [3]): 5.47

Cl.Nc1nc(N)c(-c2cccc(Cl)c2)c(COc2cccc(OCC(=O)O)c2)n1
pIC50 (Plasmodium falciparum [1]): 5.22 | pIC50 (Vero): < 5.00 | pKi (Dihydrofolate reductase [2]): 7.28 | pIC50 (Plasmodium falciparum [3]): 4.94

Cl.Nc1nc(N)c(-c2ccccc2)c(CCCOc2cccc(OCCCC(=O)O)c2)n1
pIC50 (Plasmodium falciparum [1]): 7.28 | pIC50 (Vero): < 4.60 | pKi (Dihydrofolate reductase [2]): 7.54 | pKi [4]: 8.90 | pIC50 (Plasmodium falciparum [3]): 6.27

Cl.Nc1nc(N)c(-c2ccccc2)c(CCCCOc2cccc(OCC(=O)O)c2)n1
pKi [5]: 9.30 | Ratio IC50 (Plasmodium falciparum [6]): 0.01 | selectivity ratio (dihydrofolate reductase [7]): 44.2 | selectivity ratio (dihydrofolate reductase [8]): 91.9 | selectivity ratio [9]: > 17.2 | Ratio IC50 (Plasmodium falciparum [10]): 0.73 | pIC50 (Plasmodium falciparum [1]): 7.24 | pIC50 (Vero): < 6.00 | pKi (Dihydrofolate reductase [2]): 7.34 | pKi [4]: 8.98 | pIC50 (Plasmodium falciparum [3]): < 6.00

Cl.Nc1nc(N)c(-c2cccc(Cl)c2)c(CCCOc2cccc(OCC(=O)O)c2)n1
pIC50 (Plasmodium falciparum [1]): 7.32 | pIC50 (Vero): < 4.30 | pKi (Dihydrofolate reductase [2]): 7.87 | pKi [4]: 9.39 | pIC50 (Plasmodium falciparum [3]): 6.37

CCc1nc(N)nc(N)c1-c1ccc(Cl)cc1 [PYRIMETHAMINE]
pKi [5]: 9.22 | pKi [4]: 6.41 | pIC50 (Plasmodium falciparum [3]): < 4.00
